In ChEMBL document CHEMBL4330180, “Identification of Portimine B, a New Cell Permeable Spiroimine That Induces Apoptosis in Oral Squamous Cell Carcinoma” (ACS Med Chem Lett, 2019):
Active and inactive are the calls of the source. The calls are words filed in the database; no cut-off is given here.

How the values were obtained:
[1] = (§1) Antiproliferative activity against human HN12 cells after 48 hrs by ATP-based Cell Titer-Glo assay; format: functional; settings: HN12, 48 h
Procedure, shortened: (§2)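 OCSCC cells cultured with increasing concentrations of purified compound (98% by UPLC-PDA). Read-out was ATP-based luminescent proliferation. Exposure is given as 48 h in the figure legend and 36 h in the text. IC50 values were taken from the dose-response curves. Error bars are SD.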

UMSCC23 [2] = test: Induction of apoptosis in human UMSCC23 cells assessed as increase in Bcl2 mRNA expression at antiproliferative IC50 over 36 hrs by RT-qPCR analysis; format: functional, cell-based
Procedure, shortened: (§3)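 OCSCC cultures treated at the IC50 from the ATP proliferation assay. cDNA libraries were made from the treated cells and analysed for apoptotic transcripts by Taqman RT-qPCR. Three independent experiments were run, each in triplicate, with error bars given as SEM.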

HN12 [3] = test: Induction of apoptosis in human HN12 cells assessed as increase in GADD45alpha mRNA expression at antiproliferative IC50 over 36 hrs by RT-qPCR analysis; format: functional, cell-based; procedure, shortened: as §3
HN12 [4] = test: Induction of apoptosis in human HN12 cells assessed as genomic DNA laddering after 48 hrs by agarose gel electrophoresis method; format: functional, cell-based
Procedure, shortened: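 HN12 cells treated for 48 h at the proliferation-assay IC50 and at a semilog dose above and below it. Genomic DNA was resolved electrophoretically and scored for laddering.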

UMSCC23 [5] = test: Induction of apoptosis in human UMSCC23 cells assessed as increase in NOXA mRNA expression at antiproliferative IC50 over 36 hrs by RT-qPCR analysis; format: functional, cell-based; procedure, shortened: as §3
UMSCC23 [6] = test: Antiproliferative activity against human UMSCC23 cells after 48 hrs by ATP-based Cell Titer-Glo assay; format: functional; settings: for IC50: UMSCC23, 48 h; procedure, shortened: as §2
HN12 [7] = test: Induction of apoptosis in human HN12 cells assessed as increase in NOXA mRNA expression at antiproliferative IC50 over 36 hrs by RT-qPCR analysis; format: functional, cell-based; procedure, shortened: as §3
UMSCC23 [8] = test: Induction of apoptosis in human UMSCC23 cells assessed as increase in GADD45alpha mRNA expression at antiproliferative IC50 over 36 hrs by RT-qPCR analysis; format: functional, cell-based; procedure, shortened: as §3
HN12 [9] = test: Induction of apoptosis in human HN12 cells assessed as increase in DR5 mRNA expression at antiproliferative IC50 over 36 hrs by RT-qPCR analysis; format: functional, cell-based; procedure, shortened: as §3
UMSCC23 [10] = test: Induction of apoptosis in human UMSCC23 cells assessed as increase in DR5 mRNA expression at antiproliferative IC50 over 36 hrs by RT-qPCR analysis; format: functional, cell-based; procedure, shortened: as §3
[11] = Permeability of the compound at 100 uM after 6 hrs by PAMPA; format: ADME
HN12 [12] = test: Induction of apoptosis in human HN12 cells assessed as increase in Bcl2 mRNA expression at antiproliferative IC50 over 36 hrs by RT-qPCR analysis; format: functional, cell-based; procedure, shortened: as §3
HN12 [13] = test: as §1; format: functional; procedure, shortened: as §2

permeability [11] | Compound | IC50 [1] | Activity (UMSCC23 [2]) | Activity (HN12 [3]) | Activity (HN12 [4]) | Activity (UMSCC23 [5]) | IC50 (UMSCC23 [6]) | Activity (HN12 [7]) | Activity (UMSCC23 [8]) | Activity (HN12 [9]) | Activity (UMSCC23 [10]) | Activity (HN12 [12]) | Activity (HN12 [13]) | Activity (UMSCC23 [6])
35% | C=CC1=C[C@@H]2[C@@H]3O[C@](O)(CC[C@H](O)[C@@H](C)C[C@@H](O)C3=O)CC(=O)C3=NCC[C@@]32CC1 | 116 nM | Active | Active | Active | Active | 229 nM | Active | Active | Active | Active | Active | – | –
12% | C[C@]12C=CC(=O)C=C1CC[C@@H]1[C@@H]2C(=O)C[C@@]2(C)[C@H]1CC[C@]2(O)C(=O)CO [PREDNISONE] | – | – | – | – | – | – | – | – | – | – | – | – | –

Compound | permeability [11] | IC50 [1] | Activity (UMSCC23 [2]) | Activity (HN12 [3]) | Activity (HN12 [4]) | Activity (UMSCC23 [5]) | IC50 (UMSCC23 [6]) | Activity (HN12 [7]) | Activity (UMSCC23 [8]) | Activity (HN12 [9]) | Activity (UMSCC23 [10]) | Activity (HN12 [12]) | Activity (HN12 [13]) | Activity (UMSCC23 [6])
C=CC1=C[C@@H]2[C@@H]3O[C@]4(CC[C@H](O4)[C@@H](C)C[C@@H](O)C3=O)C[C@H](O)C3=NCC[C@@]32CC1 | 54% | 2.8 nM | Active | Active | Active | Active | 3.2 nM | Active | Active | Active | Active | Active | Dose-dependent effect | Dose-dependent effect
